Here are results for twelve compounds from ChEMBL document CHEMBL3085679, “Combining in silico and biophysical methods for the development of Pseudomonas aeruginosa quorum sensing inhibitors: an alternative approach for structure-based drug design” (J Med Chem, 2013).

Activity calls are given as the source filed them. The calls are words filed in the database; no cut-off is given here.

Assay [1] is described as follows: Inhibition of Pseudomonas aeruginosa recombinant His6-tagged PqsD expressed in Escherichia coli BL21(lambda DE3) assessed as anthraniloyl-CoA and beta-ketodecanoic acid conversion to heptyl-4-hydroxyquinoline preincubated for 10 mins prior to substrate addition by LC-MS/MS analysis. An outline of the steps:
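HHQ formation from anthraniloyl-CoA and β-ketodecanoic acid by purified PqsD (0.1 µM) in 0.05 M MOPS pH 7.0, 0.005% Triton X-100, 0.5% final DMSO; 10 min preincubation with inhibitor at 37 °C, started with anthraniloyl-CoA (5 µM final) and β-ketodecanoic acid (70 µM final); HHQ quantified by LC-MS, DMSO control set to 100%; triplicates.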

A short description of assay [2]: Binding affinity to Pseudomonas aeruginosa recombinant His6-tagged PqsD expressed in Escherichia coli BL21(lambda DE3) measured every 180 seconds by isothermal titration calorimetric analysis. An outline of the steps:
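ITC at 25 °C in PBS pH 7.4, 10% glycerol, 5% DMSO; 100 µM His6-PqsD in cell titrated with 2 µL injections of 1.0 mM ligand every 180 s; ligand diluted 1:20 from 20 mM DMSO stock; protein quantified by A280 (ε 17,780 M−1 cm−1); stoichiometry and KD fitted.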
Background: Isothermal titration calorimetry measures the heat released or taken up as one component is titrated into another.

In assay [3] the test system is Pseudomonas aeruginosa. Nature of the assay: Competitive binding affinity to Pseudomonas aeruginosa recombinant His6-tagged PqsD ACoA-channel expressed in Escherichia coli BL21(lambda DE3) at 100 uM by SPR analysis in presence of (2-nitrophenyl)(phenyl)methanol. The gist of the method:
(§1)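 SPR competition: amine-coupled PqsD on CMD500M chip preincubated by adding competitor (100 µM) to running buffer (50 mM MOPS pH 8.0, 150 mM NaCl, 5% DMSO, 0.1% Triton X-100), flushed at 50 µL/min until stable; test compounds (100 µM) then injected twice at 10 µL/min, 120 s association, 300 s dissociation.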

Assay [4] relates to Pseudomonas aeruginosa. Nature of the assay: Inhibition of anthraniloyl coenzyme A binding to Pseudomonas aeruginosa recombinant His6-tagged PqsD ACoA-channel expressed in Escherichia coli BL21(lambda DE3) by SPR analysis.
Assay [5] deals with Pseudomonas aeruginosa. Description: Binding affinity to Pseudomonas aeruginosa recombinant His6-tagged PqsD expressed in Escherichia coli BL21(lambda DE3) at 100 uM by SPR analysis. The gist of the method:
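SPR: wild-type or R223A mutant PqsD amine-coupled to CMD500M chip (5000-6000 RU) at 12 °C; running buffer 50 mM MOPS pH 8.0, 150 mM NaCl, 5% DMSO, 0.1% Triton X-100; compounds at 100 µM final injected twice, 120 s association, 300 s dissociation, 50 µL/min; double referencing with blanks and DMSO calibration.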

Assay [6] relates to Pseudomonas aeruginosa. Description: Competitive binding affinity to Pseudomonas aeruginosa recombinant His6-tagged PqsD ACoA-channel expressed in Escherichia coli BL21(lambda DE3) at 100 uM by SPR analysis in presence of (2-nitrophenyl)methanol. The gist of the method:
as §1
For orientation: Surface plasmon resonance follows binding to a sensor surface in real time, without labels.

In assay [7] the test system is Pseudomonas aeruginosa. Description: Binding affinity to Pseudomonas aeruginosa recombinant His6-tagged PqsD R223A mutant expressed in Escherichia coli BL21(lambda DE3) at 100 uM by SPR analysis. An outline of the steps:
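Recombinant His6-PqsD R223A (E. coli BL21(λDE3), Ni-NTA purified) amine-coupled to CMD500M chip at 5000-6000 RU. Compounds diluted from 10 mM DMSO stock to 100 µM final in running buffer (50 mM MOPS pH 8.0, 150 mM NaCl, 5% DMSO, 0.1% Triton X-100). Run at 12 °C, 50 µL/min. Each compound injected twice, 120 s association, 300 s dissociation. Data double-referenced against blanks and DMSO calibration.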

Assay [8] deals with Pseudomonas aeruginosa. Nature of the assay: Competitive binding affinity to Pseudomonas aeruginosa recombinant His6-tagged PqsD ACoA-channel expressed in Escherichia coli BL21(lambda DE3) at 1 mM by saturation transfer difference NMR analysis in presence of (2-nitrophenyl)(phenyl)methanol.
The subject of a further assay is Escherichia coli. Description: Inhibition of Escherichia coli RNA polymerase at 200 uM preincubated for 10 mins prior to DNA template and NTPs addition measured after 10 mins by [5,6-3H]-UTP incorporation assay relative to control. An outline of the steps:
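E. coli RNA polymerase holoenzyme (1 unit) in 40 mM Tris-HCl pH 7.5, 150 mM KCl, 10 mM MgCl2, 10 mM DTT, 0.1% CHAPS, RNase inhibitor, 2% final DMSO; preincubated with compound 10 min at 25 °C; started with plasmid DNA template plus 400 µM ATP/CTP/GTP, 100 µM UTP and [5,6-3H]-UTP, 10 min at 37 °C; TCA-precipitated RNA counted by scintillation.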

In assay [9] the test system is Pseudomonas aeruginosa. Description: Binding affinity to tryptically digested Pseudomonas aeruginosa recombinant His6-tagged PqsD ACoA-channel expressed in Escherichia coli BL21(lambda DE3) at 10 uM after 60 mins by MALDI-TOF-MS analysis. The gist of the method: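 PqsD (10 µM) and compound (10 µM) preincubated 60 min at 37 °C in 0.05 M MOPS pH 7.0, 0.005% Triton X-100, 0.5% DMSO; buffer exchanged to 0.05 M NH4HCO3 pH 8.1 by diafiltration, trypsin digestion overnight, DTT added; peptides analysed by MALDI-TOF in positive reflector mode, tracking the Cys112-containing fragment.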

Assay [10] deals with Pseudomonas aeruginosa. Nature of the assay: Binding affinity to Pseudomonas aeruginosa recombinant His6-tagged PqsD ACoA-channel expressed in Escherichia coli BL21(lambda DE3) at 25 uM after 30 mins by LC-ESI-MS analysis. An outline of the steps: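 PqsD (25 µM) preincubated 30 min at 37 °C with compound (25 µM) in 0.05 M Tris-HCl pH 8.0, 0.5% DMSO; DTT added, then reversed-phase HPLC (C8, water/acetonitrile with 0.05% TFA gradient, 45 °C) coupled to ESI high-resolution TOF MS to detect intact protein–inhibitor adduct mass.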

Take `COc1ccc(-c2cc(NC(=O)NCCC(=O)O)c(C(=O)O)s2)cc1`: in assay [1], the IC50 is 37 µM.
Still for that read-out and setting: for `COc1ccc(-c2cc(NC(=O)N[C@H](C)C(=O)O)c(C(=O)O)s2)cc1` the value was 54 µM.
For the compound `CCN(Cc1ccccc1)C(=O)Nc1cc(-c2ccc(OC)cc2)sc1C(=O)O`, the Kd in [2] came to 6.3 µM. Further, the outcome with Pseudomonas aeruginosa [3] and in the assay on Pseudomonas aeruginosa [5] was Active. Moreover, the inhibition entry in the assay with Pseudomonas aeruginosa [4] is “Active”. The IC50 in assay [1] is 6 µM. Further, in the assay on Pseudomonas aeruginosa [6], the result was inactive.
In the case of `NC(=O)Nc1cc(-c2ccc(Oc3ccccc3)cc2)sc1C(=O)O`, the outcome with Pseudomonas aeruginosa [3], in the assay on Pseudomonas aeruginosa [5] and in the assay with Pseudomonas aeruginosa [6] was Active. Also, in [1], the IC50 came to 20 µM.
For `COc1ccc(-c2cc(NC(N)=O)c(C(=O)O)s2)cc1`, the result with Pseudomonas aeruginosa [3] was Active. In addition, the RU in the assay on Pseudomonas aeruginosa [7] amounted to 6; in the assay with Pseudomonas aeruginosa [5] it was 25. Further, the IC50 in assay [1] is 170 µM.
On to `COc1ccc(-c2cc(NC(=O)N[C@H](Cc3ccccc3)C(=O)O)c(C(=O)O)s2)cc1`, for which the IC50 in assay [1] was 26 µM.
With `COc1ccc(-c2cc(NC(=O)N[C@@H](Cc3ccccc3)C(=O)O)c(C(=O)O)s2)cc1`, the outcome with Pseudomonas aeruginosa [3] and in the assay with Pseudomonas aeruginosa [8] was Active. The half-maximal inhibitory concentration (IC50) in assay [1] stood at 0.5 µM. In the assay with Escherichia coli, this compound came in with an inhibition of 10%.
With `O=C(CCl)Nc1ccc(-c2cc(NC(=O)N[C@@H](Cc3ccccc3)C(=O)O)c(C(=O)O)s2)cc1`, the outcome in the assay on Pseudomonas aeruginosa [9] and with Pseudomonas aeruginosa [10] was Active. Also, the IC50 in [1] is 2 µM.
As to `COc1ccc(-c2cc(NC(=O)NC(C)(C)C(=O)O)c(C(=O)O)s2)cc1`, the IC50 in assay [1] was 56 µM.
For the compound `COc1ccc(-c2cc(NC(=O)NCC(=O)O)c(C(=O)O)s2)cc1`, the IC50 in assay [1] was 7 µM.
Take `COc1ccc(-c2cc(NC(=O)N[C@@H](C)C(=O)O)c(C(=O)O)s2)cc1`: in assay [1], the IC50 stood at 2 µM. This compound returned an inhibition in the assay with Escherichia coli of 10%.
For the compound `COc1ccc(-c2cc(NC(=O)NCCc3ccccc3)c(C(=O)O)s2)cc1`, the IC50 in assay [1] was determined as 58 µM.

The IC50 is the midpoint of a concentration-inhibition curve. As usually defined, the Kd is the constant that tells how readily two partners part at equilibrium. Broadly, the inhibition is the percentage by which the read-out fell short of the control.
